Measured values published in ChEMBL document CHEMBL1132324, “Structure-activity relationships in 1,4-benzodioxan-related compounds. 6. Role of the dioxane unit on selectivity for alpha(1)-adrenoreceptor subtypes” (J Med Chem, 1999).

Key:
[1] = molecular target: T1, 5-hydroxytryptamine receptor 1A (Homo sapiens) (UniProt P08908); assay: The binding affinity was evaluated on cloned human 5-hydroxytryptamine 1A receptor expressed in HeLa cells by using DPAT as radioligand.; type: cell-based
T1 sequence (whole entry): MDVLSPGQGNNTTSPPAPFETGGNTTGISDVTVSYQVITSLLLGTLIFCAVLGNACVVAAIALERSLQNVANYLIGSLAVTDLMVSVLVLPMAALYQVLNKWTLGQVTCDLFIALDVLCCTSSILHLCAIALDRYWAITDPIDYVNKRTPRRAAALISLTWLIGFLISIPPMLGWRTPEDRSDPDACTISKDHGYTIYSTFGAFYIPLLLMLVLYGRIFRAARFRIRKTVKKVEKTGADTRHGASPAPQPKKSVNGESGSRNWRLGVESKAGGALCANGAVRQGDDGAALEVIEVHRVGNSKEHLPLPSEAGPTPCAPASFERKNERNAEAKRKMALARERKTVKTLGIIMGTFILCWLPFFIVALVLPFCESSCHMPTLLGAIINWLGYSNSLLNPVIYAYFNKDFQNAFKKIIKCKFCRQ
How it was run: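 Membranes from HeLa cells stably expressing human 5-HT1A, in 50 mM Tris-HCl pH 7.4, 2.5 mM MgCl2, 10 μM pargyline. Nonspecific binding with 10 μM 5-HT. Filtration. Ki by Cheng-Prusoff. 2–3 experiments in triplicate.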

[2] = molecular target: D(2) dopamine receptor (Rattus norvegicus) (UniProt P61169); assay: The binding affinity was evaluated on Dopamine receptor D2 expressed in rat striatum by using [3H]spiperone as radioligand; type: tissue-based
How it was run: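 Rat striatum membranes in Tris-HCl with 10 μM pargyline, 0.1% ascorbic acid, 120 mM NaCl, 5 mM KCl, 2 mM CaCl2, 1 mM MgCl2. Incubated 15 min at 37 °C with 0.2–0.6 nM [3H]spiperone. Nonspecific binding with 1 μM (+)-butaclamol. Ki by Cheng-Prusoff. 2–3 experiments in triplicate.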

[3] = molecular target: 5-hydroxytryptamine receptor 2A (Rattus norvegicus) (UniProt P14842); assay: The binding affinity was evaluated on 5-hydroxytryptamine 2A receptor expressed in rat cortex by using [3H]ketanserin as radioligand.
How it was run: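 Rat cerebral cortex membranes in Tris-HCl pH 7.4 with 10 μM pargyline and 0.1% ascorbic acid. Incubated 20 min at 37 °C with 0.7–1.3 nM [3H]ketanserin. Nonspecific binding with 2 μM ketanserin. Filtration and scintillation counting. Ki by Cheng-Prusoff. 2–3 experiments in triplicate.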

[4] = molecular target: Adrenergic receptor alpha-2 (Rattus norvegicus) (UniProt P22086+P19328+P22909); assay: The binding affinity was evaluated on alpha-2 adrenergic receptor expressed in rat cortex by using [3H]rauwolscine as radioligand.
How it was run: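 Male Sprague-Dawley rat cerebral cortex membranes, washed in Tris-HCl pH 7.4 and held in buffer with 10 μM pargiline and 0.1% ascorbic acid. Incubated 30 min at 25 °C with 0.5-1.5 nM [3H]rauwolscine; nonspecific binding with 10 μM phentolamine. Filtration, scintillation counting. Ki from Cheng-Prusoff; 2-3 experiments in triplicate.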

[5] = molecular target: T2, Alpha-1A adrenergic receptor (Homo sapiens) (UniProt P35348); assay: The binding affinity was evaluated on cloned human alpha-1A adrenergic receptor expressed in chinese hamster ovary(CHO) cells by using [3H]prazosin as radioligand.; type: cell-based
T2 sequence (whole entry): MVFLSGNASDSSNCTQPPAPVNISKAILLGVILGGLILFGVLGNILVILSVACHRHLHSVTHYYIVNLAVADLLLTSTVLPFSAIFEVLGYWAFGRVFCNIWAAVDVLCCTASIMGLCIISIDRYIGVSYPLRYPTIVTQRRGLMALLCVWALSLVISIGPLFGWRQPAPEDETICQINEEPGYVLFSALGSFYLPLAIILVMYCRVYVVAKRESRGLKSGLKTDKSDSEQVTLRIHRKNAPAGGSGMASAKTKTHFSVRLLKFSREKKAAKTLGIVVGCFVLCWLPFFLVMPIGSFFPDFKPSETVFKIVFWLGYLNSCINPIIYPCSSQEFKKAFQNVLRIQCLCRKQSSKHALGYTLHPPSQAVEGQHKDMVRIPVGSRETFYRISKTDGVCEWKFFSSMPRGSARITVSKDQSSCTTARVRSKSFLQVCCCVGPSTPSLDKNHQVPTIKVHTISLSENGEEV
How it was run: (§1)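 Membranes (30 μg protein) from CHO cells stably expressing each human α1 subtype, in 50 mM Tris-HCl pH 7.4. Incubated with 0.1–0.4 nM [3H]prazosin for 30 min at 25 °C, competitor 1 pM–10 μM. Nonspecific binding with 10 μM phentolamine. Ki by Cheng-Prusoff. 2–3 experiments in triplicate.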

[6] = molecular target: T3, Alpha-1B adrenergic receptor (Homo sapiens) (UniProt P35368); assay: The binding affinity was evaluated on cloned human Alpha-1B adrenergic receptor expressed in chinese hamster ovary(CHO) cells by using [3H]prazosin as radioligand.; type: cell-based; how it was run: as §1
T3 sequence (whole entry): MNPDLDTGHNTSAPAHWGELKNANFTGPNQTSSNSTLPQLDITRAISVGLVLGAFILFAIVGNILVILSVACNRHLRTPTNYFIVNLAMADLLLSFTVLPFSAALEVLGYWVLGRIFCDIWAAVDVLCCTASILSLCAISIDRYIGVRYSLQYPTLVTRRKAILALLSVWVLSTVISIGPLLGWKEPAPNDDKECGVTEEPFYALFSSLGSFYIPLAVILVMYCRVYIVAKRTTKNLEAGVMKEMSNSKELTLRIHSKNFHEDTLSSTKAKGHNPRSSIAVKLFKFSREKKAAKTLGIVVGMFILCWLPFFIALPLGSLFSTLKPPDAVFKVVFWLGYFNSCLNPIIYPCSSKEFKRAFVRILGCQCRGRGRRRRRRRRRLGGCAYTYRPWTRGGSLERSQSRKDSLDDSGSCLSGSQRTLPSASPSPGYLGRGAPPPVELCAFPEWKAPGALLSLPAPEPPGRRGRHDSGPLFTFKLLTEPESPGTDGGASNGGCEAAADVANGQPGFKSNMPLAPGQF

[7] = molecular target: T4, Alpha-1D adrenergic receptor (Homo sapiens) (UniProt P25100); assay: The binding affinity was evaluated on cloned human alpha-1D adrenergic receptor expressed in chinese hamster ovary(CHO) cells by using [3H]prazosin as radioligand.; type: cell-based; how it was run: as §1
T4 sequence (whole entry): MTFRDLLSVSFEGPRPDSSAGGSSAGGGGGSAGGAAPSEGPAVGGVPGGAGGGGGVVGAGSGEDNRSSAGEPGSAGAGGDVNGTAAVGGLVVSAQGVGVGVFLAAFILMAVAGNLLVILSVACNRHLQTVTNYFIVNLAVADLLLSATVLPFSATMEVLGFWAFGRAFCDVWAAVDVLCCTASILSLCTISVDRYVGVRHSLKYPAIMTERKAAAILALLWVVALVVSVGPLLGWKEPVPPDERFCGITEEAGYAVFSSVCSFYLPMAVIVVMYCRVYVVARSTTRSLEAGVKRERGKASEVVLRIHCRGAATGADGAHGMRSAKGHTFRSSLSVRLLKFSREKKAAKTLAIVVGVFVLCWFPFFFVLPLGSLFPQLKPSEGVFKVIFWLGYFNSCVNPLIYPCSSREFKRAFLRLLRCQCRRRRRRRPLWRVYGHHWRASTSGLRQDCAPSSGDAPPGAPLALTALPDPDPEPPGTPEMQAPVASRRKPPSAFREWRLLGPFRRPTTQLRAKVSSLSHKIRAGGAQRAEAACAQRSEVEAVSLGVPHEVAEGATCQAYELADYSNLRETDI

[8] = molecular target: T1, 5-hydroxytryptamine receptor 1A (Homo sapiens)
[9] = molecular target: T5, Alpha-1A adrenergic receptor (Rattus norvegicus) (UniProt P43140); assay: Antagonist affinity was expressed as apparent pKb at Alpha-1A adrenergic receptor on isolated rat prostatic vas deferens (alpha1A).; type: functional, tissue-based
T5 sequence (whole entry): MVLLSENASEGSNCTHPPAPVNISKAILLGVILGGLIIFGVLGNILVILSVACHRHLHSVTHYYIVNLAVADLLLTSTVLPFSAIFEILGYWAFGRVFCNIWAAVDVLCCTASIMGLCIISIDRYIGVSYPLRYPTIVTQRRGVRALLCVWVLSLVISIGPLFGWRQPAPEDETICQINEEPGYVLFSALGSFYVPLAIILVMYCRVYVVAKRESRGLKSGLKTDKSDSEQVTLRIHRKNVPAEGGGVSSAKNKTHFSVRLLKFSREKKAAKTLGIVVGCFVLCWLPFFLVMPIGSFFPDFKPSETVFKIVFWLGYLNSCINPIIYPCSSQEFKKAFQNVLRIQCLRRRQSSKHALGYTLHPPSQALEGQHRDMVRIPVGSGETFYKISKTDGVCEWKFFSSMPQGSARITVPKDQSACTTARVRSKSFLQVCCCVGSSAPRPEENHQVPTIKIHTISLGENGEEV
How it was run: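 Rat prostatic vas deferens in Tyrode with 0.1 μM cocaine. Equilibrated 60 min, primed twice with 10 μM noradrenaline, then a control cumulative (–)-noradrenaline curve recorded isometrically. Antagonist equilibrated 30 min before a repeat curve. Apparent pKb = log(DR−1) − log[B], with DR as the ratio of agonist EC50 with/without antagonist. 2–3 antagonist concentrations, each tested four times.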

[10] = molecular target: T6, Alpha-1D adrenergic receptor (Rattus norvegicus) (UniProt P23944); assay: Antagonist affinity was expressed as apparent pKb at Alpha-1D adrenergic receptor on isolated rat thoracic aorta (Alpha-1D); type: functional, tissue-based
T6 sequence (whole entry): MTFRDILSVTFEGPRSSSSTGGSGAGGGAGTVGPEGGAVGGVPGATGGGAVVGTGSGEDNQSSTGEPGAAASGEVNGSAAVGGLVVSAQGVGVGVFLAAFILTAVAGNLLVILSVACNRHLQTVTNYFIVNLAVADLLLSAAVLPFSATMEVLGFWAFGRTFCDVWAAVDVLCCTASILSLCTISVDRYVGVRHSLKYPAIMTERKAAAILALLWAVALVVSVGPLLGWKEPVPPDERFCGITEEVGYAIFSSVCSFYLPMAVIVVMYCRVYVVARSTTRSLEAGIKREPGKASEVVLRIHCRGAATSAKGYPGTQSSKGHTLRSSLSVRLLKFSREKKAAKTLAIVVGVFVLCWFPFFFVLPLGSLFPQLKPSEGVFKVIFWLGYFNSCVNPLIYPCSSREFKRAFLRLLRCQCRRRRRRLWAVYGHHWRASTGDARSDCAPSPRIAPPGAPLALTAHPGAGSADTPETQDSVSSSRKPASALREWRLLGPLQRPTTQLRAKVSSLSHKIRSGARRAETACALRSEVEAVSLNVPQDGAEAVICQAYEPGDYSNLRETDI
How it was run: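 Helicoidal strips of rat thoracic aorta at 1 g tension, with 0.1 μM cocaine and 1 μM propranolol. After ≥1 h equilibration, cumulative (–)-noradrenaline curves at 30-min intervals; the third served as control. Antagonist equilibrated 30 min before the fourth curve. Apparent pKb from log(DR−1) − log[B], 2–3 antagonist concentrations, each tested four times.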

[11] = molecular target: T1, 5-hydroxytryptamine receptor 1A (Homo sapiens); assay: Agonist efficacy was evaluated as [35S]GTP binding on cloned human 5-hydroxytryptamine 1A receptor; type: functional
How it was run: (§2)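 HeLa membranes stably expressing human 5-HT1A, in 20 mM HEPES, 3 mM MgSO4, 120 mM NaCl (pH 7.4). Preincubated 20 min at 30 °C with 30 μM GDP and drug (100 μM–0.1 nM), then [35S]GTPγS (150–250 pM) added for a further 30 min at 30 °C. Nonspecific binding with 10 μM GTPγS. Filtration and scintillation counting. Stimulation is % above basal, with maximal 5-HT response = 100%. Emax and pD2 from curve fitting. Triplicate, 2–3 sessions.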

[12] = molecular target: T4, Alpha-1D adrenergic receptor (Homo sapiens); assay: The binding affinity was evaluated on cloned human Alpha-1D adrenergic receptor expressed in chinese hamster ovary(CHO) cells by using [3H]-prazosin as radioligand.; type: cell-based; how it was run: as §1
[13] = molecular target: T2, Alpha-1A adrenergic receptor (Homo sapiens); assay: The binding affinity was evaluated on cloned human Alpha-1A adrenergic receptor expressed in chinese hamster ovary(CHO) cells by using [3H]prazosin as radioligand.; type: cell-based; how it was run: as §1
[14] = molecular target: T1, 5-hydroxytryptamine receptor 1A (Homo sapiens); assay: Maximum […] was evaluated as ([35S]GTP binding on cloned human 5-hydroxytryptamine 1A receptor; type: functional; how it was run: as §2
[15] = molecular target: T1, 5-hydroxytryptamine receptor 1A (Homo sapiens); remark: listed apart in the source
[16] = molecular target: T3, Alpha-1B adrenergic receptor (Homo sapiens); assay: The binding affinity was evaluated on cloned human alpha-1B adrenergic receptor expressed in chinese hamster ovary(CHO) cells by using [3H]prazosin as radioligand.; type: cell-based; how it was run: as §1

D(2) dopamine receptor (Rattus norvegicus), sequence (P61169 whole entry): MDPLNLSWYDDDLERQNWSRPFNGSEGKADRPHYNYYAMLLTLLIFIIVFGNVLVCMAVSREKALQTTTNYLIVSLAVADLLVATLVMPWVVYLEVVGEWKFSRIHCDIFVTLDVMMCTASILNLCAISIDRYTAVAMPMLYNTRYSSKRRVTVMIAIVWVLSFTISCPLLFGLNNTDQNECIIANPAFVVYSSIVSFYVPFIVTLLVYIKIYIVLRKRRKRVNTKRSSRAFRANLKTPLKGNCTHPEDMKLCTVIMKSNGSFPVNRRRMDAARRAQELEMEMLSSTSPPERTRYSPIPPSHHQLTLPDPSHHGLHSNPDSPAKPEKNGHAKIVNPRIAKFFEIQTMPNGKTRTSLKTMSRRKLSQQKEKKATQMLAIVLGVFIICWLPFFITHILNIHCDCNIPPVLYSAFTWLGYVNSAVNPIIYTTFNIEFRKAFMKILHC
5-hydroxytryptamine receptor 2A (Rattus norvegicus), sequence (P14842 whole entry): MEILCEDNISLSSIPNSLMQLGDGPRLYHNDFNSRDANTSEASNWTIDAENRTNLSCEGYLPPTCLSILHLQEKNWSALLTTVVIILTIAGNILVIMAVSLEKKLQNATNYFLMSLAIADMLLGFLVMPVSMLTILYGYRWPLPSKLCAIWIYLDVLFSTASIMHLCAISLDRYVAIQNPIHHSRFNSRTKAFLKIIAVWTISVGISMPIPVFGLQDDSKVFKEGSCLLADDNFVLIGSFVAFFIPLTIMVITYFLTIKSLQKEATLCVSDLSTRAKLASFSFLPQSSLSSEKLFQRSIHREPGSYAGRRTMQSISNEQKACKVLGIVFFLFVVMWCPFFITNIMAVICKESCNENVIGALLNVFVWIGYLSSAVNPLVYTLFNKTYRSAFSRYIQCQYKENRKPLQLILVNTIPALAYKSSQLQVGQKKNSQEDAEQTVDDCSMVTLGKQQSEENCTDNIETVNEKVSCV

SMILES: COc1cccc(OC)c1OCCNCC1COc2ccccc2O1 (stereo not given)
- pKi [1]: 8.68
- pKi [2]: 6.91
- pKi [3]: 6
- pKi [4]: 7.83
- pKi [5]: 9.37

SMILES: COc1cccc(OC)c1OCCNCC1C(=O)c2ccccc2SC1c1ccccc1 (stereo not given)
- pKi [1]: 7.36
- pKi [6]: < 6
- pKi [7]: 6.37
- pKi [5]: 7.42

SMILES: NCCc1c[nH]c2ccc(C(N)=O)cc12
- pD2 [8]: 8.45

SMILES: COc1cccc(OC)c1OCCNC[C@H]1Oc2ccccc2O[C@@H]1c1ccccc1
- pKb [9]: 8.18
- pKb [10]: 7.51

SMILES: COc1cccc(OC)c1OCCNCC1=Cc2ccccc2OC1c1ccccc1 (stereo not given)
- pKi [1]: 8.08
- pKi [6]: 6.84
- pD2 [11]: 6.44
- pKi [12]: 6.95
- pKi [13]: 7.14
- Max [14]: 40%

SMILES: NCCc1c[nH]c2ccc(O)cc12
- pD2 [15]: 7.3

SMILES: COc1cccc(OC)c1OCCNCC1Oc2ccccc2CC1c1ccccc1 (stereo in doubt; 6)
- pKi [1]: 6.76
- pKi [7]: 6.86
- pKi [16]: 6.51
- pKi [5]: 6.78

SMILES: COc1cccc(OC)c1OCCNCC1C(=O)c2ccccc2CC1c1ccccc1 (stereo not given)
- pKi [1]: 6.83
- pKi [7]: 6.88
- pKi [2]: < 6
- pKi [3]: 6.63
- pKi [4]: 6.45
- pKi [16]: 6.11
- pKi [5]: 8.06
